From ChEMBL document CHEMBL5512639, “Insights from structure-activity relationships and the binding mode of peptidic α-ketoamide inhibitors of the malaria drug target subtilisin-like SUB1” (Eur J Med Chem, 2024)
Activity calls are given as the source filed them. The rule behind the calls is not given here. Numbered stars: 1 amine (or outer) side, 2 acyl side, 3 side chain; on linkers, the order of the positions; unused ones are H or OH. Square brackets hold non-standard residues; d marks the D form. Peptide text beside a SMILES is read from it. * marks the point of attachment. Ala(1H-tetrazol-5-yl) = N[C@@H](Cc1nnn[nH]1)C(=O)O; Abu(4,4,4-F3) = N[C@@H](CC(F)(F)F)C(=O)O; Gly(cPent) = N[C@H](C(=O)O)C1CCCC1; X1 = C[C@H](N[*:1])C(=O)C(=O)[*:2]; Nva(3-Et) = CCC(CC)[C@H](N)C(=O)O; Pyrazinecarbonyl = O=C(c1cnccn1)*; tBuAla = CC(C)(C)C[C@H](N)C(=O)O; NMeL = CN[C@@H](CC(C)C)C(=O)O; αMeL = CC(C)C[C@](C)(N)C(=O)O; Phg = N[C@H](C(=O)O)c1ccccc1; Tle = CC(C)(C)[C@H](N)C(=O)O; hSer = N[C@@H](CCO)C(=O)O; Dab = NCC[C@H](N)C(=O)O; Abu = CC[C@H](N)C(=O)O; Dap = NC[C@H](N)C(=O)O; Aib = CC(C)(N)C(=O)O; Dha = C=C(N)C(=O)O; Sar = CNCC(=O)O; OAll = C=CCO*

How the values were obtained:
[1] = Inhibition of full length recombinant Plasmodium vivax SUB1 expressed in Drosophila S2 cells using Dabsyl-KLVGADDV-SLA-EDANS as substrate measured every 2 mins for 1 hr by FRET assay
[2] = test system: Plasmodium falciparum; assay: Antiparasitic activity against Plasmodium falciparum infected in human Erythrocyte assessed as inhibition of merozoite egress from human Erythrocyte at 100 uM measured for 8 hrs by flow cytometry analysis relative to control; type: functional
Procedure, shortened: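 P. falciparum cultured in human RBCs, RPMI 1640 with 25 mM HEPES, 2.5% Albumax II, 100 μM hypoxanthine, 37 °C, 5% O2/5% CO2. Sorbitol-synchronized, plasmion-enriched late schizonts at 2% hematocrit, 1% parasitemia exposed to compound for 8 h. Fixed in glutaraldehyde, permeabilized, RNase-treated, stained with YOYO-1. Ring parasitemia by flow cytometry (100,000 events) vs DMSO. Triplicate; IC50 from 16 concentrations, 180 to 0.8 μM.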

[3] = molecular target: T1, Subtilisin-like protease 1 (Plasmodium falciparum, UniProt O61142); assay: Inhibition of full length recombinant Plasmodium falciparum SUB1 using Dabsyl-KLVSADNIDIS-EDANS as substrate measured every 2 mins for 1 hr by FRET assay
T1 sequence (O61142 whole entry): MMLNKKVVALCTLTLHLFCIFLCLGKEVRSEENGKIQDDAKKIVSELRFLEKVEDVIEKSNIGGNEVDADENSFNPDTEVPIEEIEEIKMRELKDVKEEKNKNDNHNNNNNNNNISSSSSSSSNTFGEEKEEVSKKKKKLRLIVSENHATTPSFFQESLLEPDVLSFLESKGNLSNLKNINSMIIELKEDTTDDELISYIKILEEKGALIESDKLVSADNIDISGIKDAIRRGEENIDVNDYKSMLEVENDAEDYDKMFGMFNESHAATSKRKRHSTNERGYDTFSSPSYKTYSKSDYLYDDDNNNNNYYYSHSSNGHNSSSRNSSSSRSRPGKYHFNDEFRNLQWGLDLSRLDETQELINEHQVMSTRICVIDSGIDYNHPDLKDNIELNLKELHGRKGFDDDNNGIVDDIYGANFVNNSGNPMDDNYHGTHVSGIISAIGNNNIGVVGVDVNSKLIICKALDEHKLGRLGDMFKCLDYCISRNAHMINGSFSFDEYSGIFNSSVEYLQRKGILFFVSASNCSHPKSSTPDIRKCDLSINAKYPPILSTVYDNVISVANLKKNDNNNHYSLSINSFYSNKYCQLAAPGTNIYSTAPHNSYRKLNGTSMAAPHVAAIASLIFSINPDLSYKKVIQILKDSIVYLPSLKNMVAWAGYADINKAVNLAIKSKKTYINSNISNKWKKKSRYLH

Structure (SMILES) | IC50 [1] [nM] | inhibition [2] | inhibition at 100 µM [2] [%] | IC50 [3] [nM]
C=CCOC(=O)CC[C@H](NC(=O)[C@H](CC(=O)O)NC(=O)C(=O)[C@H](CNC(C)=O)NC(=O)[C@H](C)NC(=O)[C@@H](NC(=O)[C@@H](NC(C)=O)C1CCCC1)[C@@H](C)O)C(N)=O | 2390 | inactive | – | –
C=CCOC(=O)CC[C@H](NC(=O)[C@H](CC(=O)O)NC(=O)C(=O)[C@H](CNC(C)=O)NC(=O)[C@H](C)NC(=O)[C@@H](NC(=O)[C@@H](NC(C)=O)[C@@H](C)CC)[C@@H](C)O)C(N)=O | 23100 | – | – | –
C=CCOC(=O)CC[C@H](NC(=O)[C@H](CC(=O)O)NC(=O)C(=O)[C@H](C)NC(=O)[C@@H](C)NC(=O)[C@@H](NC(=O)[C@@H](NC(C)=O)C1CCCC1)[C@@H](C)O)C(N)=O | – | inactive | – | –
C=CCOC(=O)CC[C@H](NC(=O)[C@H](CC(=O)O)NC(=O)C(=O)[C@H](C)NC(=O)[C@H](C)NC(=O)[C@H](CCCCN)NC(=O)[C@@H](NC(C)=O)[C@@H](C)CC)C(N)=O (Ac-IKA[X1]DE(OAll)-NH2) | 140 | – | 9 | –
C=CCOC(=O)CC[C@H](NC(=O)[C@H](CCC(=O)O)NC(=O)C(=O)[C@H](C)NC(=O)[C@H](C)NC(=O)[C@@H](NC(=O)[C@@H](NC(C)=O)[C@@H](C)CC)[C@@H](C)O)C(N)=O (Ac-ITA[X1]EE(OAll)-NH2) | 2900 | – | – | –
CC[C@H](C)[C@H](NC(C)=O)C(=O)N[C@H](C(=O)N[C@@H](C)C(=O)N[C@@H](C)C(=O)C(=O)N[C@@H](Cc1nnn[nH]1)C(N)=O)[C@@H](C)O (Ac-ITA[X1][Ala(1H-tetrazol-5-yl)]-NH2) | 1770 | inactive | – | –
C=CCOC(=O)CC[C@H](NC(=O)[C@H](Cc1nnn[nH]1)NC(=O)C(=O)[C@H](C)NC(=O)[C@H](C)NC(=O)[C@@H](NC(=O)[C@@H](NC(C)=O)[C@@H](C)CC)[C@@H](C)O)C(N)=O (Ac-ITA[X1][Ala(1H-tetrazol-5-yl)]E(OAll)-NH2) | 1240 | – | 2 | 24400
C=CCOC(=O)CC[C@H](NC(=O)[C@H](CCO)NC(=O)C(=O)[C@H](C)NC(=O)[C@H](C)NC(=O)[C@@H](NC(=O)[C@@H](NC(C)=O)[C@@H](C)CC)[C@@H](C)O)C(N)=O (Ac-ITA[X1][hSer]E(OAll)-NH2) | 38800 | – | – | –
C=CCOC(=O)CC[C@H](NC(=O)[C@H](CC(=O)O)NC(=O)C(=O)[C@H](C)NC(=O)CNC(=O)[C@@H](NC(=O)[C@@H](NC(C)=O)[C@@H](C)CC)[C@@H](C)O)C(N)=O (Ac-ITG[X1]DE(OAll)-NH2) | 1280 | – | – | –
C=CCOC(=O)CC[C@H](NC(=O)[C@H](CC(=O)O)NC(=O)C(=O)[C@H](C)NC(=O)[C@H](CC(F)(F)F)NC(=O)[C@@H](NC(=O)[C@@H](NC(C)=O)[C@@H](C)CC)[C@@H](C)O)C(N)=O (Ac-IT[Abu(4,4,4-F3)][X1]DE(OAll)-NH2) | 3600 | – | – | –
C=CCOC(=O)CC[C@H](NC(=O)[C@H](CC(=O)O)NC(=O)C(=O)[C@H](C)NC(=O)[C@H](C)NC(=O)[C@H](CCNC(=O)c1cnccn1)NC(=O)[C@@H](NC(C)=O)[C@@H](C)CC)C(N)=O (Ac-I[Dab](Pyrazinecarbonyl)A[X1]DE(OAll)-NH2) | 390 | – | 10 | –
CC(=O)N[C@H](C(=O)N[C@H](C(=O)N[C@@H](C)C(=O)N[C@@H](C)C(=O)C(=O)N[C@@H](CC(=O)O)C(=O)N[C@@H](CCC(=O)O)C(N)=O)[C@@H](C)O)C1CCCC1 (Ac-[Gly(cPent)]TA[X1]DE-NH2) | 30 | inactive | – | 88
C=CCOC(=O)CC[C@H](NC(=O)[C@H](CC(=O)O)NC(=O)C(=O)[C@H](C)NC(=O)C(C)(C)NC(=O)[C@@H](NC(=O)[C@@H](NC(C)=O)C1CCCC1)[C@@H](C)O)C(N)=O (Ac-[Gly(cPent)]T[Aib][X1]DE(OAll)-NH2) | > 100000 | inactive | – | –
C=CCOC(=O)CC[C@H](NC(=O)[C@H](CC(=O)O)NC(=O)C(=O)[C@H](C)NC(=O)[C@H](C)NC(=O)[C@](C)(CC(C)C)NC(=O)[C@@H](NC(C)=O)C1CCCC1)C(N)=O (Ac-[Gly(cPent)][αMeL]A[X1]DE(OAll)-NH2) | 5670 | inactive | – | –
C=CCOC(=O)CC[C@H](NC(=O)[C@H](CC(=O)O)NC(=O)C(=O)[C@H](C)NC(=O)[C@H](C)NC(=O)[C@@H](NC(=O)[C@@H](NC(C)=O)C(CC)CC)[C@@H](C)O)C(N)=O (Ac-[Nva(3-Et)]TA[X1]DE(OAll)-NH2) | 460 | – | 8 | –
C=CCOC(=O)CC[C@H](NC(=O)[C@H](CC(=O)O)NC(=O)C(=O)[C@H](C)NC(=O)[C@H](C)NC(=O)[C@@H](NC(=O)[C@@H](NC(C)=O)c1ccccc1)[C@@H](C)O)C(N)=O (Ac-[Phg]TA[X1]DE(OAll)-NH2) | 220 | – | 9 | –
C=CCOC(=O)CC[C@H](NC(=O)[C@H](CC(=O)O)NC(=O)C(=O)[C@H](C)NC(=O)[C@H](C)NC(=O)[C@@H](NC(=O)[C@H](CC(C)(C)C)NC(C)=O)[C@@H](C)O)C(N)=O (Ac-[tBuAla]TA[X1]DE(OAll)-NH2) | 390 | inactive | – | –

Continued by falling IC50 [1], values first:

IC50 [1] [nM] | Structure (SMILES) | inhibition [2] | inhibition at 100 µM [2] [%] | IC50 [3] [nM]
58400 | C=CCOC(=O)CC[C@H](NC(=O)[C@H](CC(=O)O)NC(=O)C(=O)[C@H](C)NC(=O)[C@H](C)NC(=O)[C@H](C)NC(=O)[C@@H](NC(C)=O)C1CCCC1)C(N)=O (Ac-[Gly(cPent)]AA[X1]DE(OAll)-NH2) | inactive | – | –
41800 | C=CCOC(=O)CC[C@H](NC(=O)[C@H](CO)NC(=O)C(=O)[C@H](C)NC(=O)[C@H](C)NC(=O)[C@@H](NC(=O)[C@@H](NC(C)=O)[C@@H](C)CC)[C@@H](C)O)C(N)=O (Ac-ITA[X1]SE(OAll)-NH2) | – | – | –
13200 | C=CCOC(=O)CC[C@H](NC(=O)[C@H](CC(=O)O)NC(=O)C(=O)[C@H](C)NC(=O)[C@H](CN)NC(=O)[C@@H](NC(=O)[C@@H](NC(C)=O)[C@@H](C)CC)[C@@H](C)O)C(N)=O (Ac-IT[Dap][X1]DE(OAll)-NH2) | – | – | –
13200 | C=CCOC(=O)CC[C@H](NC(=O)[C@H](CC(=O)O)NC(=O)C(=O)[C@H](C)NC(=O)[C@H](C)NC(=O)[C@H](CC(C)C)N(C)C(=O)[C@@H](NC(C)=O)C1CCCC1)C(N)=O (Ac-[Gly(cPent)][NMeL]A[X1]DE(OAll)-NH2) | – | – | –
5230 | C=CCOC(=O)CC[C@H](NC(=O)[C@H](CC(N)=O)NC(=O)C(=O)[C@H](C)NC(=O)[C@H](C)NC(=O)[C@@H](NC(=O)[C@@H](NC(C)=O)[C@@H](C)CC)[C@@H](C)O)C(N)=O (Ac-ITA[X1]NE(OAll)-NH2) | – | 31 | –
4700 | C=CCOC(=O)CC[C@H](NC(=O)[C@H](CC(=O)O)NC(=O)C(=O)[C@H](C)NC(=O)CN(C)C(=O)[C@@H](NC(=O)[C@@H](NC(C)=O)C1CCCC1)[C@@H](C)O)C(N)=O (Ac-[Gly(cPent)]T[Sar][X1]DE(OAll)-NH2) | – | – | –
500 | C=CCOC(=O)CC[C@H](NC(=O)[C@H](CC(=O)O)NC(=O)C(=O)[C@H](C)NC(=O)[C@H](CO)NC(=O)[C@@H](NC(=O)[C@@H](NC(C)=O)C1CCCC1)[C@@H](C)O)C(N)=O (Ac-[Gly(cPent)]TS[X1]DE(OAll)-NH2) | inactive | – | –
350 | C=CCOC(=O)CC[C@H](NC(=O)[C@H](CC(=O)O)NC(=O)C(=O)[C@H](C)NC(=O)[C@H](CC)NC(=O)[C@@H](NC(=O)[C@@H](NC(C)=O)[C@@H](C)CC)[C@@H](C)O)C(N)=O (Ac-IT[Abu][X1]DE(OAll)-NH2) | – | – | –
330 | C=CCOC(=O)CC[C@H](NC(=O)[C@H](CC(=O)O)NC(=O)C(=O)[C@H](C)NC(=O)C(=C)NC(=O)[C@@H](NC(=O)[C@@H](NC(C)=O)[C@@H](C)CC)[C@@H](C)O)C(N)=O (Ac-IT[Dha][X1]DE(OAll)-NH2) | inactive | – | –
240 | C=CCOC(=O)CC[C@H](NC(=O)[C@H](CC(=O)O)NC(=O)C(=O)[C@H](C)NC(=O)[C@H](C)NC(=O)[C@H](Cc1c[nH]c2ccccc12)NC(=O)[C@@H](NC(C)=O)[C@@H](C)CC)C(N)=O (Ac-IWA[X1]DE(OAll)-NH2) | – | 5 | –
210 | C=CCOC(=O)CC[C@H](NC(=O)[C@H](CC(=O)O)NC(=O)C(=O)[C@H](C)NC(=O)[C@H](C)NC(=O)[C@@H](NC(=O)[C@@H](NC(C)=O)C(C)(C)C)[C@@H](C)O)C(N)=O (Ac-[Tle]TA[X1]DE(OAll)-NH2) | – | 4 | –
170 | CC[C@H](C)[C@H](NC(C)=O)C(=O)N[C@H](C(=O)N[C@@H](C)C(=O)N[C@@H](C)C(=O)C(=O)N[C@@H](CC(=O)O)C(N)=O)[C@@H](C)O (Ac-ITA[X1]D-NH2) | – | 3 | –
